As usually defined, the IC50 is the concentration at which inhibition is half-maximal. Lower therefore signals greater potency in that assay.

The source of these data is ChEMBL document CHEMBL2417539, “1-substituted (Dibenzo[b,d]thiophen-4-yl)-2-morpholino-4H-chromen-4-ones endowed with dual DNA-PK/PI3-K inhibitory activity” (J Med Chem, 2013).

In test [1] the test system is HeLa. The test can be described thus: Antiproliferative activity against human HeLa cells assessed as cell survival ratio at 0.1 uM treated 1 hr before 2Gy ionizing radiation measured after 6 to 8 days by DMR clonogenic assay. Type of test: functional. The gist of the method:
(§1)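 HeLa cells seeded in 6-well dishes, incubated overnight at 37 °C/5% CO2, pre-treated 1 h with vehicle or inhibitor (0.1 or 0.5 μM), then given 2 Gy X-ray IR and held overnight. Medium then replaced without compound and culture continued 6-8 days. Colonies Giemsa-stained and counted automatically. DMR = % survival (vehicle, 2 Gy) / % survival (compound, 2 Gy).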

For test [2], the target named is DNA-dependent protein kinase catalytic subunit (Homo sapiens, UniProt P78527). As to the kind of experiment: Inhibition of human DNA-PK using GST-tagged p53N66 as substrate after 1 hr by ELISA-based chemiluminiscence assay. (ELISA stands for enzyme-linked immunosorbent assay.)
Test [3] concerns HeLa. As to the kind of experiment: Antiproliferative activity against human HeLa cells assessed as cell survival ratio at 0.5 uM treated 1 hr before 2Gy ionizing radiation measured after 6 to 8 days by DMR clonogenic assay. In kind it is functional. The gist of the method: as §1

Sequence of DNA-dependent protein kinase catalytic subunit (P78527 whole entry): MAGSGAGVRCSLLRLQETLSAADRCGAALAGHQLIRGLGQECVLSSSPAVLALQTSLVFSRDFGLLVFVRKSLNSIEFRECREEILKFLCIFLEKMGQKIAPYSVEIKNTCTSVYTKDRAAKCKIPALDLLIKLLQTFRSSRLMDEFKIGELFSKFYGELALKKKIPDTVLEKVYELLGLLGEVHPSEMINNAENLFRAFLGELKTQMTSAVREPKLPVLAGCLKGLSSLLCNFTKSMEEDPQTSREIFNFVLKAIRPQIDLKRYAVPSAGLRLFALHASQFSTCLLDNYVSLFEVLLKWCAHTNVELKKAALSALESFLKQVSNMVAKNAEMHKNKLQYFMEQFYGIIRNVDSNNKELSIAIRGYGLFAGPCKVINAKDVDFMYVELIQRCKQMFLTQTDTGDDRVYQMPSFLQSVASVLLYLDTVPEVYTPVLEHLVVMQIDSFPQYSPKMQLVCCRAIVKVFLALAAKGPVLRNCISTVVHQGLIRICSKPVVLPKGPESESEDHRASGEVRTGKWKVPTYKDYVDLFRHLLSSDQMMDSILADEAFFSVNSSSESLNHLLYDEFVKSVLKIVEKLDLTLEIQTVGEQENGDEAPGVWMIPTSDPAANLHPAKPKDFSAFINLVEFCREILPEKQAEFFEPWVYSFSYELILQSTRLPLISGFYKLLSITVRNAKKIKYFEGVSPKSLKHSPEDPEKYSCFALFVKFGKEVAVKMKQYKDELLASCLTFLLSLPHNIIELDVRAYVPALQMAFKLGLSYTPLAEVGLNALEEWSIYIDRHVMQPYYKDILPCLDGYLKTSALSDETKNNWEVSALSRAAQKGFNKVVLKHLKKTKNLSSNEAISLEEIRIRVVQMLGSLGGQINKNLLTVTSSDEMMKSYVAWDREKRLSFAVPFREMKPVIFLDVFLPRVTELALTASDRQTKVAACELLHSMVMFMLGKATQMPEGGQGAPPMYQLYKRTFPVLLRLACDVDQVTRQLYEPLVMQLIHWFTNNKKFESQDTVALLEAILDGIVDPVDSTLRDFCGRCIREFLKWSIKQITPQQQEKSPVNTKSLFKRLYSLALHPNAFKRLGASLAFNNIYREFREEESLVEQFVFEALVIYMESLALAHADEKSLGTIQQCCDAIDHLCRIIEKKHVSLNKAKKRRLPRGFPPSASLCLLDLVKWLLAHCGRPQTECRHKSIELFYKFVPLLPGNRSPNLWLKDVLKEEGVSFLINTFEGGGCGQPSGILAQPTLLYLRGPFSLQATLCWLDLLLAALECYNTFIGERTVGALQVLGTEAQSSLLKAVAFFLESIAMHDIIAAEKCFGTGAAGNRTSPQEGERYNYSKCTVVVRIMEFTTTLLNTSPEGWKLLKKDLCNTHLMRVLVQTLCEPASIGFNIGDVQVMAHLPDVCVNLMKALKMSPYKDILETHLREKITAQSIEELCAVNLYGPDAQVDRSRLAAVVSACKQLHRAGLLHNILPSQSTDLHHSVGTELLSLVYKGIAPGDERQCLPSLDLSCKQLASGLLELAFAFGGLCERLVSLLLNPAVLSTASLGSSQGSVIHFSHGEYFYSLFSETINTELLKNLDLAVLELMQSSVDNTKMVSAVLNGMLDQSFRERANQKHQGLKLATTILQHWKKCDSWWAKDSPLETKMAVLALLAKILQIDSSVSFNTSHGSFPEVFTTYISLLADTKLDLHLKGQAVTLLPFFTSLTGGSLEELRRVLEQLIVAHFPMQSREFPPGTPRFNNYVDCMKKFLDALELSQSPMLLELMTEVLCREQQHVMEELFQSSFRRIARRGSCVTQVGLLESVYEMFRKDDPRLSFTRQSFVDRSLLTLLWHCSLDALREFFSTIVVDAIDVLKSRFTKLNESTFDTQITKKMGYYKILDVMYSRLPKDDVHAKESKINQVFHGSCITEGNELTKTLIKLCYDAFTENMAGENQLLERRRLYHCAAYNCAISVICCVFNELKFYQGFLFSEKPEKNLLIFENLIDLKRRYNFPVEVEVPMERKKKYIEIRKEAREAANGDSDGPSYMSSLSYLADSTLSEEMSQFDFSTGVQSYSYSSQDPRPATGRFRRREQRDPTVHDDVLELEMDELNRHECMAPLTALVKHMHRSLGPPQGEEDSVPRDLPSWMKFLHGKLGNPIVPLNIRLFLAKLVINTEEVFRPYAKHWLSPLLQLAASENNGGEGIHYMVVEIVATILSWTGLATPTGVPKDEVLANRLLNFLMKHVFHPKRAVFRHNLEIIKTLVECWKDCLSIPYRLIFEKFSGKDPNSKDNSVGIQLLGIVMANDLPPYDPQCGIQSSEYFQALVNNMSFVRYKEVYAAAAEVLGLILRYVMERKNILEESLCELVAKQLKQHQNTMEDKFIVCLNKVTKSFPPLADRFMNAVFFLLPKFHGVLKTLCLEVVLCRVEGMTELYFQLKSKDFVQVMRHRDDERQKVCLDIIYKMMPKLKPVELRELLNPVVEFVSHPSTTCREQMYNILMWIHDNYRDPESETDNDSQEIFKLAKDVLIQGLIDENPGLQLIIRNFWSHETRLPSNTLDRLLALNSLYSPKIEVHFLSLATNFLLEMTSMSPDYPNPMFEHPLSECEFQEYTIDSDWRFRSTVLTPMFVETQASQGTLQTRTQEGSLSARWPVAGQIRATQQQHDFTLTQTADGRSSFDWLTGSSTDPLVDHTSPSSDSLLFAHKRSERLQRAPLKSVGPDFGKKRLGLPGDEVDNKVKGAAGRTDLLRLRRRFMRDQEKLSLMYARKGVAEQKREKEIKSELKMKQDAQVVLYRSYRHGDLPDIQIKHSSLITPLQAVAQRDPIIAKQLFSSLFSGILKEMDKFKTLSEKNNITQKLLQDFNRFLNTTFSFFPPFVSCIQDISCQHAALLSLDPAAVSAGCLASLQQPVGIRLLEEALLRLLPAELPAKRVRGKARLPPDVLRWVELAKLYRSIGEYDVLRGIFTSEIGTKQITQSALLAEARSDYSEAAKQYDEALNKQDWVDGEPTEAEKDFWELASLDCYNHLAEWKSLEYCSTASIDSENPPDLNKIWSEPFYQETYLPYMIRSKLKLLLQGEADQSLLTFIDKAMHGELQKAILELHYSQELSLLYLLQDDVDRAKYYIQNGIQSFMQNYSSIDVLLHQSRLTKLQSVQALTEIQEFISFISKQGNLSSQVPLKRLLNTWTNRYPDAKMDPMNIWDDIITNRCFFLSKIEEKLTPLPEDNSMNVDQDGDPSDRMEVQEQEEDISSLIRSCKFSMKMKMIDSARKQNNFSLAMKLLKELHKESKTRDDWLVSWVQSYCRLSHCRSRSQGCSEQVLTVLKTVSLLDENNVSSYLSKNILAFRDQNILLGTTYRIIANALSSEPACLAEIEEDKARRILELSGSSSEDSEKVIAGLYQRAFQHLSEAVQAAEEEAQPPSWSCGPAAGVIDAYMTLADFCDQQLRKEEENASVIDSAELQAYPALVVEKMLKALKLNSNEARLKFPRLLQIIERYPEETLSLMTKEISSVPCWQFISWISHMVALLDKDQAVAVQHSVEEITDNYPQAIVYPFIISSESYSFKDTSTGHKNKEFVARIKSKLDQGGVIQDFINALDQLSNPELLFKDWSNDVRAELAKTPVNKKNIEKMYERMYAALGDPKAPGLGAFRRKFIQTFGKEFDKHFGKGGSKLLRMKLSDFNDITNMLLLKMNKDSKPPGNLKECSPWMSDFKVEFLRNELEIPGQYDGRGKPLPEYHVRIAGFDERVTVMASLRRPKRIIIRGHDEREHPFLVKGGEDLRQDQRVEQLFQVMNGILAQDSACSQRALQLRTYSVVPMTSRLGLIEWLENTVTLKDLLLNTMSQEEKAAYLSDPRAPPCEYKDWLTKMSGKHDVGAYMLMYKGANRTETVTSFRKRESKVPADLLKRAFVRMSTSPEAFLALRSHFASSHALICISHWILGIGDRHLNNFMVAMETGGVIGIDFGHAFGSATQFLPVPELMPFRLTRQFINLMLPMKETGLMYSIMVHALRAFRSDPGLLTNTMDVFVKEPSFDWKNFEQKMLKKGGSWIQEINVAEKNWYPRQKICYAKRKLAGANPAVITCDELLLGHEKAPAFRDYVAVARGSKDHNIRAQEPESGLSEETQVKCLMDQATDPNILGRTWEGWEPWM

Consider `CN(C)CCOc1ccc(-c2cccc3c(=O)cc(N4CCOCC4)oc23)c2sc3ccccc3c12`, for which the Ratio in the test on HeLa [1] amounted to 1.8; in the test with HeLa [3], 3.3. Besides, the IC50 in test [2] stood at 8 nM.

For the molecule `NCC(=O)Nc1ccc(-c2cccc3c(=O)cc(N4CCOCC4)oc23)c2sc3ccccc3c12`, the Ratio was determined as 2.5 in the test with HeLa [1] and 9 with HeLa [3]. Also, the IC50 in test [2] turned out to be 12 nM.

Take `O=C(CNCCN1CCCCC1)Nc1ccc(-c2cccc3c(=O)cc(N4CCOCC4)oc23)c2sc3ccccc3c12`: the Ratio is listed as 1.3 with HeLa [1] and 9.6 in the test on HeLa [3]. For the same molecule, half-maximal inhibition in test [2] (IC50) was put at 61 nM.

As for `CN1CCN(CCC(=O)Nc2ccc(-c3cccc4c(=O)cc(N5CCOCC5)oc34)c3sc4ccccc4c23)CC1`, the Ratio was determined as 1 in the test with HeLa [1] and 6.6 in the test with HeLa [3]. Also, the IC50 in test [2] was found to be 28 nM.

With `O=C(CNCC1CCCO1)Nc1ccc(-c2cccc3c(=O)cc(N4CCOCC4)oc23)c2sc3ccccc3c12` (stereo not drawn), the figures for the Ratio in the test on HeLa [1] and with HeLa [3] were 1.7 and 7.7, respectively. For the same molecule, the 50% inhibitory concentration (IC50) in test [2] worked out at 14 nM.

Regarding `C[C@@H]1CN(CC(=O)Nc2ccc(-c3cccc4c(=O)cc(N5CCOCC5)oc34)c3sc4ccccc4c23)C[C@H](C)O1`, the Ratio was determined as 1.3 in the test on HeLa [1] and 8.2 with HeLa [3]. The molecule also returned a half-inhibitory concentration (IC50) in test [2] of 4 nM.

Take `O=C(CCN1CCCCC1)Nc1ccc(-c2cccc3c(=O)cc(N4CCOCC4)oc23)c2sc3ccccc3c12`: the Ratio was 1.9 with HeLa [1] and 5 with HeLa [3]. This molecule came in with a 50% inhibitory concentration (IC50) in test [2] of 37 nM.

`CC(C)N1CCN(CCC(=O)Nc2ccc(-c3cccc4c(=O)cc(N5CCOCC5)oc34)c3sc4ccccc4c23)CC1`: the Ratio in the test on HeLa [1] was 1.2; with HeLa [3] it was 3.6. The half-maximal inhibitory concentration (IC50) in test [2] is 37 nM.

`CC(=O)N1CCN(CCC(=O)Nc2ccc(-c3cccc4c(=O)cc(N5CCOCC5)oc34)c3sc4ccccc4c23)CC1`: the figures for the Ratio in the test with HeLa [1] and in the test on HeLa [3] were 0.9 and 1.4, respectively. The same molecule came in with an IC50 in test [2] of 23 nM.

`O=C(CN1CCN(CCOCCO)CC1)Nc1ccc(-c2cccc3c(=O)cc(N4CCOCC4)oc23)c2sc3ccccc3c12`: the Ratio with HeLa [1] was 1.6; with HeLa [3], 3.2. The midpoint of inhibition in test [2], the IC50, lay at 6 nM.

As to `CN(C)CCN(C)CCC(=O)Nc1ccc(-c2cccc3c(=O)cc(N4CCOCC4)oc23)c2sc3ccccc3c12`, the Ratio with HeLa [1] is 1.2; with HeLa [3], 5.1. Besides, the IC50 in test [2] was determined as 78 nM.

On to `CCN1CCCC1CNCCC(=O)Nc1ccc(-c2cccc3c(=O)cc(N4CCOCC4)oc23)c2sc3ccccc3c12` (stereo not drawn), for which the Ratio was determined as 1.2 in the test on HeLa [1] and 1.7 in the test with HeLa [3]. In test [2], half-maximal inhibition (IC50) required 49 nM.

For the molecule `COCCN1CCN(CC(=O)Nc2ccc(-c3cccc4c(=O)cc(N5CCOCC5)oc34)c3sc4ccccc4c23)CC1`, the Ratio in the test with HeLa [1] was found to be 2.2; in the test with HeLa [3], 7.7. The same molecule showed an IC50 in test [2] of 6 nM.

Turning to `CN(C)CCN1CCN(CC(=O)Nc2ccc(-c3cccc4c(=O)cc(N5CCOCC5)oc34)c3sc4ccccc4c23)CC1`, the Ratio with HeLa [1] turned out to be 1.7; in the test on HeLa [3] it was 5.9. Moreover, the IC50 in test [2] is 10 nM.

Turning to `COCCNCCC(=O)Nc1ccc(-c2cccc3c(=O)cc(N4CCOCC4)oc23)c2sc3ccccc3c12`, the Ratio in the test on HeLa [1] is recorded as 2.3; in the test with HeLa [3], 5.9. Also, half-maximal inhibition in test [2] (IC50) required 8 nM.

In test [2], `CCN(CC)CCOc1ccc(-c2cccc3c(=O)cc(N4CCOCC4)oc23)c2sc3ccccc3c12` showed an IC50 of 22 nM.

For `O=c1cc(N2CCOCC2)oc2c(-c3ccc(OCCNc4cccnc4)c4c3sc3ccccc34)cccc12`, the Ratio with HeLa [1] turned out to be 0.9; with HeLa [3] it was 1. Also, in test [2], the IC50 was 2 nM.

Consider `NCCC(=O)Nc1ccc(-c2cccc3c(=O)cc(N4CCOCC4)oc23)c2sc3ccccc3c12`, for which the values for the Ratio in the test with HeLa [1] and in the test on HeLa [3] were 1.1 and 1.4, respectively. Besides, in test [2], the IC50 turned out to be 8 nM.

Turning to `O=C(COc1ccc(-c2cccc3c(=O)cc(N4CCOCC4)oc23)c2sc3ccccc3c12)N1CCCCC1`, the Ratio is 1.4 in the test with HeLa [1] and 5.1 in the test on HeLa [3]. Further, in test [2], the IC50 was 19 nM.

Take `CN(C)CC(=O)Nc1ccc(-c2cccc3c(=O)cc(N4CCOCC4)oc23)c2sc3ccccc3c12`: the Ratio is 1 in the test with HeLa [1] and 7.4 in the test with HeLa [3]. In test [2], this molecule yielded an IC50 of 18 nM.

On to `CC(C)N1CCN(CC(=O)Nc2ccc(-c3cccc4c(=O)cc(N5CCOCC5)oc34)c3sc4ccccc4c23)CC1`, for which the results for the Ratio in the test with HeLa [1] and in the test with HeLa [3] were 1.7 and 12.9, respectively. This molecule showed an IC50 in test [2] of 9 nM.

For `O=C(CNCCO)Nc1ccc(-c2cccc3c(=O)cc(N4CCOCC4)oc23)c2sc3ccccc3c12`, the Ratio with HeLa [1] is 1.6; in the test with HeLa [3] it was 6.2. Also, in test [2], the IC50 was 8 nM.

Consider `O=C(CCN1CCN(c2ccccn2)CC1)Nc1ccc(-c2cccc3c(=O)cc(N4CCOCC4)oc23)c2sc3ccccc3c12`, for which the Ratio with HeLa [1] stood at 1.5; in the test with HeLa [3] it was 4.4. The molecule also returned an IC50 in test [2] of 24 nM.

For `O=C(CN(CCO)CCO)Nc1ccc(-c2cccc3c(=O)cc(N4CCOCC4)oc23)c2sc3ccccc3c12`, the Ratio is given as 1.1 with HeLa [1] and 1.9 in the test on HeLa [3]. In addition, in test [2], the 50% inhibitory concentration (IC50) was determined as 6 nM.

As to `COc1ccc(CNCCC(=O)Nc2ccc(-c3cccc4c(=O)cc(N5CCOCC5)oc34)c3sc4ccccc4c23)cc1`, the Ratio in the test with HeLa [1] is given as 1.7; with HeLa [3] it was 7.2. Besides, it took 9 nM to reach half-maximal inhibition in test [2] (IC50).

`CN1CCCN(CC(=O)Nc2ccc(-c3cccc4c(=O)cc(N5CCOCC5)oc34)c3sc4ccccc4c23)CC1`: the Ratio in the test on HeLa [1] came out at 1.7; in the test on HeLa [3], 7.6. Further, the IC50 in test [2] amounted to 55 nM.

Take `CN(C)CCN(C)CC(=O)Nc1ccc(-c2cccc3c(=O)cc(N4CCOCC4)oc23)c2sc3ccccc3c12`: the Ratio with HeLa [1] was 1.1; in the test on HeLa [3], 5.7. 57 nM corresponded to half-maximal inhibition in test [2] (IC50).

Consider `COC(=O)[C@H](CO)NCCOc1ccc(-c2cccc3c(=O)cc(N4CCOCC4)oc23)c2sc3ccccc3c12`, for which the Ratio in the test with HeLa [1] was 2.9; with HeLa [3] it was 10.5. This molecule came in with a concentration for half-maximal inhibition (IC50) in test [2] of 2 nM.

On to `CCN(CC(=O)Nc1ccc(-c2cccc3c(=O)cc(N4CCOCC4)oc23)c2sc3ccccc3c12)Cc1ccncc1`, for which the Ratio was 1.5 in the test with HeLa [1] and 14.1 with HeLa [3]. In test [2], this molecule returned a half-inhibitory concentration (IC50) of 8 nM.

Regarding `O=C(CN1CCCNCC1)Nc1ccc(-c2cccc3c(=O)cc(N4CCOCC4)oc23)c2sc3ccccc3c12`, the Ratio is reported as 1.4 with HeLa [1] and 1.5 in the test with HeLa [3]. In test [2], the half-inhibitory concentration (IC50) was 22 nM.

For the molecule `O=C(CNCCN1CCOCC1)Nc1ccc(-c2cccc3c(=O)cc(N4CCOCC4)oc23)c2sc3ccccc3c12`, the Ratio in the test on HeLa [1] is recorded as 1.4; with HeLa [3], 4.7. The same molecule showed an IC50 in test [2] of 12 nM.

Take `O=C(CN1CCN(c2ccc(F)cc2)CC1)Nc1ccc(-c2cccc3c(=O)cc(N4CCOCC4)oc23)c2sc3ccccc3c12`: the results for the Ratio with HeLa [1] and with HeLa [3] were 1 and 4.9, respectively. Moreover, in test [2], the IC50 was 15 nM.

Consider `CC(C)N1CCN(C(=O)COc2ccc(-c3cccc4c(=O)cc(N5CCOCC5)oc34)c3sc4ccccc4c23)CC1`, for which the Ratio is listed as 1.3 in the test on HeLa [1] and 3.1 in the test with HeLa [3]. In addition, in test [2], the IC50 was found to be 16 nM.

For the molecule `CN(C)CCN(C)C(=O)COc1ccc(-c2cccc3c(=O)cc(N4CCOCC4)oc23)c2sc3ccccc3c12`, the Ratio in the test with HeLa [1] is given as 1.4; in the test on HeLa [3], 2.1. The molecule further showed an IC50 in test [2] of 53 nM.

For `O=C(CNCCCN1CCOCC1)Nc1ccc(-c2cccc3c(=O)cc(N4CCOCC4)oc23)c2sc3ccccc3c12`, the values for the Ratio with HeLa [1] and with HeLa [3] were 2 and 7.4, respectively. The molecule also yielded a half-inhibitory concentration (IC50) in test [2] of 13 nM.

On to `CN(CCOc1ccc(-c2cccc3c(=O)cc(N4CCOCC4)oc23)c2sc3ccccc3c12)CC(N)=O`, for which the Ratio in the test with HeLa [1] amounted to 1.4; in the test on HeLa [3] it was 7.7. Also, it took 3 nM to reach half-maximal inhibition in test [2] (IC50).

`C[C@@H]1CN(CCOc2ccc(-c3cccc4c(=O)cc(N5CCOCC5)oc34)c3sc4ccccc4c23)C[C@H](C)O1`: the Ratio came to 1.1 in the test on HeLa [1] and 3.2 in the test with HeLa [3]. The half-maximal inhibitory concentration (IC50) in test [2] is 10 nM.

On to `O=C(CCN1CCN(c2ncccn2)CC1)Nc1ccc(-c2cccc3c(=O)cc(N4CCOCC4)oc23)c2sc3ccccc3c12`, for which the Ratio amounted to 1.6 with HeLa [1] and 7.1 in the test with HeLa [3]. Besides, the IC50 in test [2] came out at 18 nM.

With `CN1CCN(CCOc2ccc(-c3cccc4c(=O)cc(N5CCOCC5)oc34)c3sc4ccccc4c23)CC1`, the Ratio was found to be 3.1 in the test with HeLa [1] and 5.1 in the test with HeLa [3]. Besides, inhibition in test [2] was half-maximal at 7 nM (IC50).

Regarding `CN1CCCC1CCNCCC(=O)Nc1ccc(-c2cccc3c(=O)cc(N4CCOCC4)oc23)c2sc3ccccc3c12` (stereo not drawn), the Ratio with HeLa [1] is on record as 1.3; in the test with HeLa [3] it was 1.2. In test [2], this molecule showed a half-inhibitory concentration (IC50) of 13 nM.

Regarding `O=C(CCNCCN1CCCCC1)Nc1ccc(-c2cccc3c(=O)cc(N4CCOCC4)oc23)c2sc3ccccc3c12`, the Ratio is 1 with HeLa [1] and 3.3 in the test with HeLa [3]. The half-inhibitory concentration (IC50) in test [2] stood at 33 nM.

With `O=C(CN1CCCCC1)Nc1ccc(-c2cccc3c(=O)cc(N4CCOCC4)oc23)c2sc3ccccc3c12`, the Ratio with HeLa [1] amounted to 1.2; in the test with HeLa [3], 10.4. In test [2], the half-inhibitory concentration (IC50) turned out to be 21 nM.

In the case of `O=C(CCN1CCN(c2ccc(F)cc2)CC1)Nc1ccc(-c2cccc3c(=O)cc(N4CCOCC4)oc23)c2sc3ccccc3c12`, the Ratio in the test with HeLa [1] is listed as 1.5; in the test on HeLa [3] it was 3.8. In addition, the half-maximal inhibitory concentration (IC50) in test [2] came out at 30 nM.

In test [2], `CN(C)CCN(C)CCOc1ccc(-c2cccc3c(=O)cc(N4CCOCC4)oc23)c2sc3ccccc3c12` had an IC50 of 5 nM.
